Screening results as filed in PubChem.
Rows were chosen to be rich in hits. Some 9.4% of all compounds tested hit in one or more screens of this group.
T cruzi repl: inhibitors of intracellular T. cruzi growth, primary screen, luminescence, NIH3T3 host cells | T. cruzi beta-gal in NIH3T3, 90 h | inhibition, % (no concentration beside the values) | hit rate 1.4% among 300,000;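 active means mean inhibition across valid replicates above about 55%, limit read from the data; inconclusive means mean below that limit but half or more replicates reach it; inactive means mean below it, under half of replicates reach it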;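 further: signal also drops with host cell toxicity which is not excluded here; 0% = plate median of DMSO wells and 100% = zero luminescence signal; higher percent means less beta-gal luminescence so fewer parasites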
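System: mouse NIH/3T3 fibroblasts infected with β-gal-expressing T. cruzi Tulahuen C4 / Input: NIH/3T3 cells, 5,000 per well / Buffer or medium: Low-serum DMEM with 2% FBS / Probe or stimulus: 5000 reporter trypomastigotes per well / Schedule: ≥90 h infection period, 3 h prior cell attachment / Measured by: GalScreen luminescence, 60 min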
CSC inhib: cancer stem cell viability inhibitors, primary screen, luminescence; cancer stem cell-like cells viability; inhibition, % at 7.5 µM; hit rate 1.1% among 300,000; in the data active means inhibition above about 75%; inconclusive means no clear call, values can overlap the other calls; tested in HMLE shEcad cells
Lmaj promast: Leishmania major promastigote growth inhibition, primary screen. Leishmania major promastigotes, resazurin fluorescence viability. inhibition, % at 10 µM. hit rate 9% among 200,000. AID 1063, 2008; in the data active means inhibition above about 50%;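 further: promastigotes grown with compound for 44 hours at 28 °C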
Mdm2 MdmX PPI: inhibitors of human Mdm2-MdmX association, primary screen, cell-based, luminescence, split luciferase, SaOS-2, uHTS; inhibition, % at 8 µM; SaOS-2 split-luciferase Mdm2/MdmX complementation; hit rate 3% among 330,000; AID 485346, 2010;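 active means inhibition of at least 50% at 8 µM in the primary screen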
Target sequence (O15151 whole entry, looked up): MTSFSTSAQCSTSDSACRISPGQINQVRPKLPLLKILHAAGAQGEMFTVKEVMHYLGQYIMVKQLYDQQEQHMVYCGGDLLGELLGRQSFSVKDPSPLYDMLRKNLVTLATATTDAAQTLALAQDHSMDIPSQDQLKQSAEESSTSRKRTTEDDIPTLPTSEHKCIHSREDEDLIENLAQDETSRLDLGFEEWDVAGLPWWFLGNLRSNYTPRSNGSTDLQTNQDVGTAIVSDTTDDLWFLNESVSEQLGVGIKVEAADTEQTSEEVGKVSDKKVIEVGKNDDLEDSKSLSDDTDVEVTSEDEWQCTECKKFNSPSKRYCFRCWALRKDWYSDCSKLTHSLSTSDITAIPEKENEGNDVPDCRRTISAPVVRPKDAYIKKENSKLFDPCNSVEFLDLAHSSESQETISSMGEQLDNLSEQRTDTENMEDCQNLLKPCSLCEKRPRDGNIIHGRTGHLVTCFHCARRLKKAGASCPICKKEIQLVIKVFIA
Target sequence (Q00987 whole entry, looked up): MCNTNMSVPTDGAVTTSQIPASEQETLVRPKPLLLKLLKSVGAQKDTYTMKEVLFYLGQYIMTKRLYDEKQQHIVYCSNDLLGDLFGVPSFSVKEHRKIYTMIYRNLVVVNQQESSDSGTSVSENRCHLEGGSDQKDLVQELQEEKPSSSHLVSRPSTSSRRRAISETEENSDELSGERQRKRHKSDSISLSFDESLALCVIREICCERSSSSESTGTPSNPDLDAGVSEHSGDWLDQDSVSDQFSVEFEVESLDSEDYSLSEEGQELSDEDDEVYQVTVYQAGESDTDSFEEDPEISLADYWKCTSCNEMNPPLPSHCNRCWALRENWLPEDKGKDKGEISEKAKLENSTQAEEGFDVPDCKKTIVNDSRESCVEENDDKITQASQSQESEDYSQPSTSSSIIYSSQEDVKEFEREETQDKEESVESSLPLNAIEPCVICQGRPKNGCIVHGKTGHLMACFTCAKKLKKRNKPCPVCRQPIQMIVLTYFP
SKKanGAS inh: S. pyogenes SKKanGAS growth inhibitors in kanamycin, primary screen, streptokinase expression inhibitor project, SKKanGAS strain, BacTiter-Glo luminescence. 6 h. inhibition, % at 7.5 µM. hit rate 1.3% among 300,000;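 active means mean replicate score, as percent of positive control median, at least 50; inconclusive means mean below 50 but one replicate at or above 50; inactive means mean and every replicate below 50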;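 further: strain carries kanamycin resistance gene driven by streptokinase promoter and grows in 40 µg/ml kanamycin; loss of luminescence reflects streptokinase promoter inhibition or plain growth inhibition; 0% = median of DMSO wells and 100% = positive control at its reference dose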
Beta cell apopt: inhibitors of cytokine-induced beta cell apoptosis, primary screen, luminescence | INS-1E cytokine-induced death, ATP luminescence, 48 h; percent of positive-control rescue, neutral wells zero | protection from apoptosis, % (concentration not given with the values) | hit rate 0.8% among 300,000;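 active means Every replicate reaches about 75%, or at least half do and their mean reaches it too, limit read from the data; inconclusive means At least half of replicates reach the limit but their mean does not; inactive means Under half of replicates reach the limit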;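 further: 0% = cytokine-treated negative control wells and 100% = positive control rescue; higher means more ATP so stronger rescue from cytokine killing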
Starred values were filed as active, the others as inactive; u = inconclusive; x = no result shown.

SMILES	T cruzi repl	CSC inhib	Lmaj promast	Mdm2 MdmX PPI	SKKanGAS inh	Beta cell apopt
S=c1nc(-c2csc3c2CCCC3)[nH][nH]1	-10	x	13	-19	21	-7
Cc1nonc1NC(=O)CSc1nc(C2CCCCC2)nc2ccccc12	12	22	18	40	10	-4
Cc1cccc(OC(=O)n2c(=S)oc3cc(Cl)ccc32)c1	x	-12	-3	x	x	-2
Cc1ccc(CNc2ccc(N3C(=O)CCCC3=O)cc2[N+](=O)[O-])cc1	0	1	-4	23	-6	-3
O=C(Nc1ccccc1)Nc1ccc(Nc2ccccc2)cc1	24	26	x	-35	-10	-2
O=C(NCC1COCCO1)c1cc(COc2ccc(F)cc2F)on1 (stereo not given)	-15	4	x	6	4	x
CC1CCCN(CCOc2cccc(Oc3ccccc3)c2)C1 (stereo not given)	29	x	x	26	2	x
CC(=O)N1N=C(c2ccco2)CC1c1cccs1 (stereo not given)	-20	14	-4	-3	-9	-6
Cc1cc(Nc2ccccc2)nc2cc(O)ccc12	18	5	83*	12	-2	8
Cc1ccc(-c2nnc(Cc3ccc([N+](=O)[O-])cc3)o2)cc1	20	-5	26	-58	5	-6
O=S(=O)(Nc1nc2ccccc2nc1N1CCc2ccccc2C1)c1ccc(Cl)cc1	-1	40	57*	-40	-2	3
COc1ccc(C(C[N+](=O)[O-])c2c(-c3ccccc3)cc3ccccn23)cc1OC (stereo not given)	-9	10	100*	37	0	1
CC(=O)NC(=S)NNC(=O)C(c1ccccc1)c1ccccc1	17	1	11	20	80*	11
CCCCCCCCN1[C@@H](CC(=O)O)c2cc(C(F)(F)F)ccc2S1(=O)=O	-17	14	x	8	7	5
O=C(Nc1ccc(S(=O)(=O)Nc2ccccc2F)cc1)N1CCCCC1	3	3	x	11	-8	1
Clc1ccc2nc(-c3ccccc3)c(CN3CCOCC3)n2c1	24	-5	60*	20	0	0
COCCNC(=O)/C(C#N)=C\c1ccc(CNC(=O)C(=O)Nc2ccc(C)c(C)c2)o1	-7	-4	8	-7	-10	0
COC(=O)C1CCN(C(=O)COC(=O)[C@@H]2CC(O)CN2S(=O)(=O)c2ccc3c(c2)OCCO3)CC1 (stereo not given in full)	-22	-13	51*	20	-4	-13
COc1cccc(NC(=O)CNC(=O)[C@@H]2Cc3ccccc3CN2C(=O)OC(C)(C)C)c1	-6	-15	x	-10	-2	-3
COc1ccc(/C=N\NC(=O)c2cc(O)c(O)c(O)c2)cc1COc1ccc(C(=O)OCC(C)C)cc1	14	50	x	-3	90*	2
CC(C)c1nc2c(c(=O)c3ccccc3n2C)c(=O)n1CCc1ccccc1	13	-9	x	-4	22	10
CCOC(=O)C1(Cc2cccc(Cl)c2)CCCN(C(=O)C2CC2)C1 (stereo not given)	-1	-3	-1	6	-3	-4
CCSc1ncc(Cl)c(C(=O)Nc2ccc(S(N)(=O)=O)cc2)n1	u	13	x	-3	-1	3
COc1ccc(OC)c(/C=C2\S/C(=N/NC(=O)c3ccc4ccccc4c3)NC2=O)c1	3	106*	-3	x	106*	0
Oc1ccc(NCc2ccccc2OCc2ccccc2F)cc1	7	22	100*	0	25	18
SMILES	T cruzi repl	CSC inhib	Lmaj promast	Mdm2 MdmX PPI	SKKanGAS inh	Beta cell apopt
CCOC(=O)c1[nH]c2ccc(OC)cc2c1NC(=S)N1CCN(c2ccccn2)CC1	-2	-10	54*	14	-7	-2
COc1ccc(C)cc1NC(=O)C(OC(=O)CNC(=O)c1ccc(Br)cc1)c1ccccc1 (stereo not given)	8	-8	52*	-3	5	-6
COc1cc(F)ccc1CN1CCC(n2nccc2NC(=O)C2CCOC2)CC1 (stereo not given)	7	-2	x	6	52*	x
Cc1ccc(CN2CCCC(CO)(Cc3ccccc3C)C2)s1 (stereo not given)	9	8	66*	21	32	x
CCN(CCNC(=O)C1CCN(S(=O)(=O)c2c(C)noc2C)CC1)c1ccccc1	12	1	98*	12	3	6
CCN1CCN(CCCN(Cc2ccco2)C(=S)Nc2cc(Cl)ccc2C)CC1	8	18	72*	-16	-2	-3
CC(C)COc1ccc(CSCCNC(=S)Nc2ccccc2)cc1	29	58	72*	31	22	x
CCN(CC)S(=O)(=O)c1cccc(-c2nnc(SCC(=O)c3ccc(Cl)s3)n2C)c1	19	12	78*	21	-1	-3
CCCNC(=O)C(Cc1ccccc1)NC(=O)Cc1ccccc1 (stereo not given)	x	-6	x	17	x	0
O=C(Cn1nnc(-c2ccccc2)n1)N1CCN(S(=O)(=O)c2ccc(Cl)cc2)CC1	-9	x	37	5	-10	-10
Cc1cc(C)c(S(=O)(=O)Nc2cccc(S(=O)(=O)NC3=NCCC3)c2)c(C)c1	-1	-12	-8	21	0	-4
O=[N+]([O-])c1ccc(N2CCN(S(=O)(=O)c3ccccc3[N+](=O)[O-])CC2)cc1NCc1cccnc1	32	41	68*	-11	0	14
S=C(NCCC(c1ccccc1)c1ccccc1)Nc1cccc(Cl)c1	44	122*	59*	-3	102*	-1
O=C1N[C@@H](Cc2c[nH]c3ccccc23)COC(=O)[C@H](Cc2ccc(F)cc2)C/C=C\C[C@@H]1CC(=O)N(CCO)Cc1ccccc1	x	1	x	41	x	3
COc1ccc2cc(S(=O)(=O)N3CCCCCC3)ccc2c1	-11	12	57*	11	-2	-3
O=C(COc1ccccc1)Nc1ccc2[nH]c(=O)[nH]c2c1	-18	-16	90*	-12	-3	14
O=C(COC(=O)c1c[nH]c2ccccc12)Nc1ccc(F)cc1	x	x	x	-28	x	-2
Cc1ccc(-c2cc(-c3cccc(F)c3)n[nH]2)c(O)c1	6	-2	24	-179	52*	5
